Autophagy HCS: alters autophagy in cells | actives 0.98% (n = 190,000) | AID 463193 | calls only at 10 µM (by protocol) | MEF GFP-LC3 puncta imaging; test concentration mostly 10 µM;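 active means percentage of spot-positive cells more than 3 SD above its plate mean, without a fluorescence outlier flag or 80% toxicity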;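 further: spot-positive cell cutoff set from DMSO-treated cells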
L major viab: inhibitors of Leishmania major promastigote growth; actives 9% (n = 200,000); inhibition, % at 10 µM; AID 1063; Leishmania major promastigotes, resazurin fluorescence viability; in the data active means inhibition above about 50%;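 further: promastigotes grown with compound for 44 hours at 28 °C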
CHOP inh: CHOP inhibition in unfolded protein response | CHO-K1 CHOP-promoter luciferase, tunicamycin-induced, 15-18 h | inhibition, % at 10 µM | actives 3.8% (n = 220,000);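 active means compounds that reduced the stress-induced luciferase reporter signal by more than about 70% of percent inhibition, limit read from the data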;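 further: 0% = tunicamycin plus vehicle and 100% = wells without tunicamycin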
b-catenin transl: modulators of beta-catenin nuclear translocation; HeLa beta-catenin nuclear translocation, immunofluorescence imaging; actives 0.3% (n = 190,000); nuclear translocation activity, % at 5 µM;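 active means nuclear translocation activity above 50% at 5 µM, with a well cell count of 50 or more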;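 further: per-cell ratio of nuclear to cytoplasmic median beta-catenin stain intensity; plate controls were DMSO negative control for no effect and GSK-3 inhibitor IX positive control for full effect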
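Signal – beta-catenin immunofluorescence imaging with DAPI · Test system – human HeLa cell line · Dosing – 5 µM primary single dose, 0.1% DMSO, 0.02–20 µM confirmation series · Measure – % activation, nuclear-to-cytoplasmic median beta-catenin signal ratio per cell · Incubation – 24 h compound exposure at 37°C, 5% CO2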
Dynein transport: blocks dynein driven cargo transport along microtubules | 3617.4 mouse cells, GR-EGFP nuclear translocation imaging; test concentration mostly 20 µM; stimulated with dexamethasone, 1 µM; active compounds read low | z-score, hits read low | actives 0.47% (n = 220,000);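 active means plate z-score of nuclear minus cytoplasmic receptor signal below a set negative limit, without overly bright fluorescence or cell loss, cut at about -3.5 in these data, passing the limit was not always enough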;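 further: z-score of nuclear minus cytoplasmic ring GR-EGFP intensity difference per well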
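Buffer or medium: tet-free medium with charcoal-stripped serum / Also added: dexamethasone agonist, 1.0 µM final, for 30 min / Timing: induction 48 h, compound 1 h, agonist 30 min / Measured by: high-content fluorescence imaging after fixation / Read-out: nuclear-to-cytoplasmic GR-EGFP distribution per well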
MT stabilizer: stabilizes microtubules in HeLa cells. % tubulin-high responders, % at 10 µM. actives 0.83% (n = 200,000). HeLa tubulin immunostaining HCS, 24 h; share of cells brighter than vehicle mean+2SD. AID 2205;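 active means plate Z-score above 3 for both tubulin-high and condensed-nucleus cell shares, with cell loss under 80%, at 10 µM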;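 further: anti alpha tubulin signal scored within the nucleus-defined area of each cell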
Active calls of the source: *; i = inactive; . = no result shown; + = active, no number. This is a sample that favours compounds with a hit; in the whole collection about 12% have one here.

SMILES | Autophagy HCS | L major viab | CHOP inh | b-catenin transl | Dynein transport | MT stabilizer
O=C(N/N=C/c1ccccn1)c1cc(-c2cccc3ccccc23)n[nH]1 | i | 73* | 12 | -3 | 1.5 | 5
CC(C)(C)OC(=O)C(Cc1ccc(OC(C)(C)C)cc1)NC(=O)CNC(=O)OCc1ccccc1 (centres undefined) | i | 17 | 74* | -1 | 0.39 | 3
CCS(=O)(=O)Nc1ccc(C2=NN(C(=O)c3ccco3)C(c3ccc(C)cc3)C2)cc1 (centres undefined) | i | 74* | -8 | 4 | 0.19 | 2
O=C(O)CCC(=O)N1CCN(c2ccc(C(=O)c3ccc(F)cc3)cc2)CC1 | i | -3 | 10 | . | -1.5 | 3
O=C(CC12CC3CC(CC(C3)C1)C2)N/N=C/c1ccncc1 | i | 68* | -16 | -2 | 0.53 | 3
Cc1ccccc1NC(=S)NC1CC2CCC(C1)N2Cc1ccco1 (centres undefined) | i | 60* | -14 | -1 | 2.6 | 3
O/C(=C\c1ccc2ccccc2n1)c1ccc(O)cc1O | i | -5 | 0 | -2 | -0.78 | 5
Cc1ccc(Cl)c2c1=NC(=O)C=2c1[nH]c(=S)[nH]c1O | i | -6 | 44 | 0 | 0.83 | 6
COc1ccc(-c2nn(CCC(=O)O)cc2CCC(=O)O)cc1 | i | -4 | 4 | -1 | -0.25 | 2
Cc1cc(C)n2nc(C(=O)Nc3ccc4c(c3)OCO4)nc2n1 | i | 67* | -7 | -1 | -0.094 | 3
COc1ccc(NC(=O)CCN2C(=O)C3C4CCC(C4)C3C2=O)cc1 (centres undefined) | i | 57* | 1 | -2 | 1.1 | 4
COc1ccc(-c2nc(CSCC(=O)NCc3ccc4c(c3)OCO4)c(C)o2)cc1OC | i | -4 | 36 | -2 | -0.21 | 3
COc1cc(Br)cc(C2C3=C(CCCC3=O)N(c3ccc(F)cc3)C3=C2C(=O)CCC3)c1O | i | 58* | 32 | 5 | -0.043 | 4
Cc1nn(Cc2cccc(C(=O)N3CCCC(C)C3)c2)c(C)c1[N+](=O)[O-] (centres undefined) | i | -11 | 33 | 2 | -0.66 | 3
Cc1ccccc1CC1(CO)CCCN(Cc2c(C)nn(C)c2Cl)C1 (centres undefined) | i | 12 | 12 | 0 | 0.59 | 3
CN(C)c1cc[n+](CC(=O)Nc2c(Cl)cc(Cl)cc2Cl)cc1 | i | -1 | 0 | -2 | -0.21 | 2
COc1ccc(C(=O)NC(=S)NNC(=O)c2ccc(NC(=O)C(C)C)cc2)cc1 | i | 71* | 52 | -1 | -0.36 | 2
Brc1cccc(OCCCN2CCCCCC2)c1 | i | 96* | 14 | 4 | -0.86 | 6
Cc1cccc(C(=O)NC(=S)Nc2ccc(S(=O)(=O)N(C)c3ccccc3)cc2)c1 | i | 100* | 28 | -3 | 1.4 | 2
Cc1ccc(CSCC(=O)NN=C2CCN(C)CC2)cc1 | i | -4 | 6 | 0 | -0.19 | 4
CC(/C=N/NC(=O)c1cc(-c2ccc(Cl)cc2)nc2ccccc12)=C\c1ccco1 | i | 62* | -32 | 235* | 0.27 | 14
COC(=O)CCC/C=C1\SC[C@@H](NC(=O)c2ccccc2)C1NC(C)=O (some centres undefined) | i | -4 | 9 | 0 | 0.19 | 2
CCOC(=O)/C(C#N)=C/c1c(Oc2cccc(C)c2)nc2ccccn2c1=O | . | . | 17 | -1 | -0.2 | .
CCOc1ccc2ccccc2c1/C=N\NC(=O)OC | i | 20 | 31 | 0 | -0.45 | 4
CCOC(=O)c1c(C)[nH]c(C(=O)CSc2nnc(-c3cccs3)n2Cc2ccccc2)c1C | i | -5 | 79* | 2 | -0.35 | 3
SMILES | Autophagy HCS | L major viab | CHOP inh | b-catenin transl | Dynein transport | MT stabilizer
COCCN1C=C(C(=O)OC)C(c2cc(Br)c(OC)c(OC)c2)C(C(=O)OC)=C1 | i | 100* | -7 | 0 | -0.65 | 4
COc1ccccc1N1CCN(Cc2cccc(OC)c2OC)CC1 | i | -4 | 15 | . | -0.2 | 3
COC(=O)C1=C(NC(C)=O)CCS1 | i | -6 | 5 | -1 | -0.63 | 3
C/C(=N/NC(=O)c1ccccc1)c1ccc(NC(=O)C(F)(F)F)cc1 | i | 4 | -6 | 1 | -0.4 | 4
O=C(NC1CCCCC1)c1cc([N+](=O)[O-])ccc1N1CCCCC1 | i | 3 | 35 | -2 | 0.36 | 4
Cc1csc(NC(=O)C2CCN(S(=O)(=O)c3cccs3)CC2)n1 | i | 27 | -13 | -3 | 0.92 | 4
COc1cccc(OC)c1OCCCCN1CCC(Cc2ccccc2)CC1 | i | 89* | 3 | -3 | 1.1 | 1
CCc1nnc(NC(=O)CSc2nnc(-c3ccncc3)n2C)s1 | i | -6 | 14 | 3 | 0.65 | 4
Brc1cc2c(cc1/C=N/Nc1nc(N3CCCC3)nc(N3CCOCC3)n1)OCO2 | i | 7 | 1 | . | -0.88 | 3
O=C(NC(=S)Nc1ccc(CN2CCCCC2)cc1)c1cccc(OCc2ccccc2)c1 | i | 84* | -48 | 0 | -0.89 | 2
NC(=O)C1CCN(C(=O)c2cccc(S(=O)(=O)N3CCc4ccccc4C3)c2)CC1 | i | 0 | 15 | 2 | 1.6 | 2
COC(=O)c1ccc(Oc2ccc(C(F)(F)F)cn2)cc1 | i | -3 | 28 | -1 | -0.19 | 7
Nc1nc(NC(=O)c2ccccc2)nn1-c1ccccc1 | i | -3 | -12 | -2 | 0.34 | 3
Cc1ccc(NC(=O)CSc2ccc(-c3ccco3)nn2)cc1 | i | 12 | 74* | 1 | -0.031 | 4
CCOc1ccc(NS(=O)(=O)c2ccc(N)cc2)cc1 | i | 15 | -19 | -1 | 0.13 | 3
COc1cc(OC)cc(-c2n[nH]c(=S)n2-c2cc(OC)ccc2OC)c1 | i | 100* | 24 | -2 | 0.28 | 1
COc1ccc2cc(CCNC(=O)C3CCCC3)c(=O)[nH]c2c1 | i | -8 | -34 | -1 | -0.84 | 3
O=C(NC12CC3CC(CC(C3)C1)C2)N1CCN(C2CCCCC2)CC1 | i | 85* | 11 | 1 | 0.43 | 4
O=C(NCC1CCCO1)C(Cc1ccccc1)N1C(=O)C2C3C=CC(C4CC34)C2C1=O (centres undefined) | i | 1 | -7 | 2 | -0.27 | 1
CCOC(=O)c1ccc(NC(=O)c2cn(CCC#N)nc2-c2ccc3c(c2)OCCO3)cc1 | i | 68* | 2 | 0 | 0.42 | 6
CN(C1CCCCC1)S(=O)(=O)c1ccc(NC(=O)c2ccc(Br)o2)cc1 | i | 57* | -9 | 0 | 0.95 | 2
CN1CCN(CC(=O)N(Cc2c(C#N)c3ccccc3n2C)c2ccccc2)CC1 | i | 100* | 0 | . | -0.72 | 2
O=C(Nc1ccc(Cl)cc1)N1CCCN(Cc2ccc(F)cc2)C1 | i | 92* | -17 | . | 9.8 | 2
O=C(/C=C/c1ccc(Cl)cc1)Nc1ccc(CN2CCOCC2)cc1 | i | 82* | 37 | 2 | 1.3 | 4
COc1ccc(C2=NO[C@@H]3[C@@H]4C[C@@H]([C@H]5C(=O)N(C)C(=O)[C@@H]45)[C@H]23)cc1 | i | -3 | 17 | -2 | 0.01 | 2

Screening data: PubChem, several laboratories
